From ChEMBL document CHEMBL1124366, “Synthesis and biological properties of N63-carboxamides of teicoplanin antibiotics. Structure-activity relationships” (J Med Chem, 1989)
In brackets after ≈: the same amount, converted by molar mass.

How the values were obtained:
Streptococcus pyogenes [1] = experiment: Subcutaneously administration into mice infected with Streptococcus pyogenes C 203; assay type: functional; settings: sc
Summary of the method: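 Mice (five per treatment group, five groups) infected intraperitoneally with about 10⁵ cells of Strep. pyogenes C 203, about 100× the LD50. ED50 (mg/kg) was calculated from the percentage of mice surviving at each dose on day 7.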

Streptococcus pyogenes [2] = experiment: In vitro minimum inhibitory concentration against Streptococcus pyogenes C 203; assay type: functional
[3] = test system: Staphylococcus haemolyticus; experiment: In vitro minimum inhibitory concentration against Staphylococcus hemolyticus 602 cell line; assay type: functional; settings: strain 602
Pseudomonas aeruginosa = experiment: In vitro minimum inhibitory concentration against Pseudomonas aeruginosa ATCC 10145; assay type: functional
[4] = test system: Staphylococcus epidermidis; experiment: In vitro minimum inhibitory concentration against Staphylococcus epidermis ATCC 12228; assay type: functional
Staphylococcus aureus = experiment: In vitro minimum inhibitory concentration against Staphylococcus aureus Tour; assay type: functional
Escherichia coli = experiment: In vitro minimum inhibitory concentration against Escherichia coli SKF 12140; assay type: functional
Proteus vulgaris = experiment: In vitro minimum inhibitory concentration against Proteus vulgaris X 19 ATCC 881; assay type: functional
Enterococcus faecalis = experiment: In vitro minimum inhibitory concentration against Streptococcus faecalis ATCC 7080; assay type: functional
Streptococcus pneumoniae = experiment: In vitro minimum inhibitory concentration against Streptococcus pneumoniae UC41; assay type: functional
[5] = test system: Ac2-L-Lys-D-Ala-D-Ala peptide; experiment: Association constant with Ac2-L-Lys-D-Ala-D-Ala
Summary of the method: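 UV difference spectroscopy at 24 ± 2 °C in 4-cm unthermostated cells. Antibiotic was at 30 μM in 10% MeOH in sodium phosphate buffer, pH 9, and titrated with Ac2-L-Lys-D-Ala-D-Ala. ΔA was monitored at 294 nm. Ka was taken from the slope of a Scatchard plot.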

Row | SMILES | MIC (Streptococcus pyogenes [2]) | MIC (Pseudomonas aeruginosa) | MIC [4] | MIC (Staphylococcus aureus) | MIC (Escherichia coli) | MIC (Proteus vulgaris) | MIC (Enterococcus faecalis) | MIC (Streptococcus pneumoniae) | Ka [5] | ED50 (Streptococcus pyogenes [1]) | MIC [3]
1 | CN(C)CCCCCNC(=O)[C@H]1NC(=O)[C@H]2NC(=O)[C@H](NC(=O)[C@@H]3NC(=O)[C@H]4NC(=O)[C@@H](Cc5ccc(c(Cl)c5)Oc5cc3cc(c5O)Oc3ccc(cc3Cl)[C@H]2O)NC(=O)[C@H](N)c2ccc(O)c(c2)Oc2cc(O)cc4c2)c2ccc(O)c(c2)-c2c(O)cc(O)cc21 | 0.06 µg/mL (≈ 0.0458 µM) | 64 µg/mL (≈ 48.8 µM) | 0.06 µg/mL (≈ 0.0458 µM) | 0.06 µg/mL (≈ 0.0458 µM) | 8 µg/mL (≈ 6.1 µM) | 128 µg/mL (≈ 97.6 µM) | 0.12 µg/mL (≈ 0.0915 µM) | 0.12 µg/mL (≈ 0.0915 µM) | – | 0.72 mg/kg | 0.12 µg/mL (≈ 0.0915 µM)
2 | CNCCCNC(=O)[C@H]1NC(=O)[C@H]2NC(=O)[C@H](NC(=O)[C@@H]3NC(=O)[C@H]4NC(=O)[C@@H](Cc5ccc(c(Cl)c5)Oc5cc3cc(c5O)Oc3ccc(cc3Cl)[C@H]2O)NC(=O)[C@H](N)c2ccc(O)c(c2)Oc2cc(O)cc4c2)c2ccc(O)c(c2)-c2c(O)cc(O)cc21 | 0.06 µg/mL (≈ 0.0473 µM) | 16 µg/mL (≈ 12.6 µM) | 0.06 µg/mL (≈ 0.0473 µM) | 0.06 µg/mL (≈ 0.0473 µM) | 4 µg/mL (≈ 3.15 µM) | 16 µg/mL (≈ 12.6 µM) | 0.12 µg/mL (≈ 0.0946 µM) | 0.12 µg/mL (≈ 0.0946 µM) | – | 0.95 mg/kg | 0.25 µg/mL (≈ 0.197 µM)
3 | CN(C)CCN(C)C(=O)[C@H]1NC(=O)[C@H]2NC(=O)[C@H](NC(=O)[C@@H]3NC(=O)[C@H]4NC(=O)[C@@H](Cc5ccc(c(Cl)c5)Oc5cc3cc(c5O)Oc3ccc(cc3Cl)[C@H]2O)NC(=O)[C@H](N)c2ccc(O)c(c2)Oc2cc(O)cc4c2)c2ccc(O)c(c2)-c2c(O)cc(O)cc21 | 0.06 µg/mL (≈ 0.0468 µM) | 64 µg/mL (≈ 49.9 µM) | 0.06 µg/mL (≈ 0.0468 µM) | 0.06 µg/mL (≈ 0.0468 µM) | 8 µg/mL (≈ 6.23 µM) | 64 µg/mL (≈ 49.9 µM) | 0.12 µg/mL (≈ 0.0935 µM) | 0.06 µg/mL (≈ 0.0468 µM) | – | 1.25 mg/kg | 0.06 µg/mL (≈ 0.0468 µM)
4 | CN(C)CCNC(=O)[C@H]1NC(=O)[C@H]2NC(=O)[C@H](NC(=O)[C@@H]3NC(=O)[C@H]4NC(=O)[C@@H](Cc5ccc(c(Cl)c5)Oc5cc3cc(c5O)Oc3ccc(cc3Cl)[C@H]2O)NC(=O)[C@H](N)c2ccc(O)c(c2)Oc2cc(O)cc4c2)c2ccc(O)c(c2)-c2c(O)cc(O)cc21 | 0.06 µg/mL (≈ 0.0473 µM) | 16 µg/mL (≈ 12.6 µM) | 0.06 µg/mL (≈ 0.0473 µM) | 0.06 µg/mL (≈ 0.0473 µM) | 4 µg/mL (≈ 3.15 µM) | 32 µg/mL (≈ 25.2 µM) | 0.12 µg/mL (≈ 0.0946 µM) | 0.12 µg/mL (≈ 0.0946 µM) | – | 1.25 mg/kg | 0.06 µg/mL (≈ 0.0473 µM)
5 | CC(=O)N[C@@H]1[C@H](O[C@@H]2c3ccc(c(Cl)c3)Oc3cc4cc(c3O)Oc3ccc(cc3Cl)C[C@H]3NC(=O)[C@H](N)c5ccc(O)c(c5)Oc5cc(O)cc(c5)[C@H](NC3=O)C(=O)N[C@H]4C(=O)N[C@H]3C(=O)N[C@@H]2C(=O)N[C@H](C(=O)O)c2cc(O)cc(O)c2-c2cc3ccc2O)O[C@@H](CO)[C@@H](O)[C@@H]1O | 0.5 µg/mL (≈ 0.357 µM) | – | 0.12 µg/mL (≈ 0.0856 µM) | 0.5 µg/mL (≈ 0.357 µM) | > 128 µg/mL | > 128 µg/mL | 1 µg/mL (≈ 0.713 µM) | 1 µg/mL (≈ 0.713 µM) | 32000 M⁻¹ | 2.46 mg/kg | –

Further compounds by falling MIC (Streptococcus pyogenes [2]), results first:

Row | MIC (Streptococcus pyogenes [2]) | MIC (Pseudomonas aeruginosa) | MIC [4] | MIC (Staphylococcus aureus) | MIC (Escherichia coli) | MIC (Proteus vulgaris) | MIC (Enterococcus faecalis) | MIC (Streptococcus pneumoniae) | Ka [5] | SMILES | ED50 (Streptococcus pyogenes [1]) | MIC [3]
6 | 0.5 µg/mL (≈ 0.33 µM) | – | 0.12 µg/mL (≈ 0.0792 µM) | 0.12 µg/mL (≈ 0.0792 µM) | > 128 µg/mL | > 128 µg/mL | 0.5 µg/mL (≈ 0.33 µM) | 1 µg/mL (≈ 0.66 µM) | 34000 M⁻¹ | CC(=O)NC1C(O[C@@H]2c3ccc(c(Cl)c3)Oc3cc4cc(c3O)Oc3ccc(cc3Cl)C[C@H]3NC(=O)[C@H](N)c5ccc(O)c(c5)Oc5cc(O)cc(c5)[C@H](NC3=O)C(=O)N[C@H]4C(=O)N[C@H]3C(=O)N[C@@H]2C(=O)N[C@H](C(=O)NCCN2CCOCC2)c2cc(O)cc(O)c2-c2cc3ccc2O)OC(CO)C(O)C1O (some centres not stated) | – | –
7 | 0.06 µg/mL (≈ 0.0463 µM) | 64 µg/mL (≈ 49.3 µM) | 0.06 µg/mL (≈ 0.0463 µM) | 0.06 µg/mL (≈ 0.0463 µM) | 4 µg/mL (≈ 3.08 µM) | 64 µg/mL (≈ 49.3 µM) | 0.12 µg/mL (≈ 0.0925 µM) | 0.06 µg/mL (≈ 0.0463 µM) | – | NCCCCCCNC(=O)[C@H]1NC(=O)[C@H]2NC(=O)[C@H](NC(=O)[C@@H]3NC(=O)[C@H]4NC(=O)[C@@H](Cc5ccc(c(Cl)c5)Oc5cc3cc(c5O)Oc3ccc(cc3Cl)[C@H]2O)NC(=O)[C@H](N)c2ccc(O)c(c2)Oc2cc(O)cc4c2)c2ccc(O)c(c2)-c2c(O)cc(O)cc21 | 0.54 mg/kg | 0.12 µg/mL (≈ 0.0925 µM)
8 | 0.06 µg/mL (≈ 0.0483 µM) | 16 µg/mL (≈ 12.9 µM) | 0.03 µg/mL (≈ 0.0242 µM) | 0.06 µg/mL (≈ 0.0483 µM) | 4 µg/mL (≈ 3.22 µM) | 16 µg/mL (≈ 12.9 µM) | 0.12 µg/mL (≈ 0.0967 µM) | 0.12 µg/mL (≈ 0.0967 µM) | – | NCCNC(=O)[C@H]1NC(=O)[C@H]2NC(=O)[C@H](NC(=O)[C@@H]3NC(=O)[C@H]4NC(=O)[C@@H](Cc5ccc(c(Cl)c5)Oc5cc3cc(c5O)Oc3ccc(cc3Cl)[C@H]2O)NC(=O)[C@H](N)c2ccc(O)c(c2)Oc2cc(O)cc4c2)c2ccc(O)c(c2)-c2c(O)cc(O)cc21 | 1.25 mg/kg | 0.12 µg/mL (≈ 0.0967 µM)
